From ChEMBL document CHEMBL1156597, “Structure-activity relationship of kahalalide F synthetic analogues” (J Med Chem, 2008)

Assays:
[1] = system: A549; experiment: Cytotoxicity against human A549 cells after 48 hrs by SRB assay; format: functional, cell-based; conditions: Homo sapiens, A549, 48 h
Procedure, shortened: (§1)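 Cells grown in RPMI 1640 with 10% FBS and penicillin/streptomycin at 37 °C and 5% CO₂, trypsinized, then seeded at 5 × 10³/well. After 18 h drug-free attachment, samples in DMSO/EtOH/PBS (0.5:0.5:99) were added for 48 h continuous exposure. Cells were fixed with cold TCA (1 h, 4 °C) and stained with SRB (10 min). Tris-solubilized stain read at 490 nm. Triplicate wells, mean ± SD; GI₅₀ derived.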

[2] = system: LoVo; experiment: Cytotoxicity against human LoVo cells after 48 hrs by SRB assay; format: functional; conditions: for CC50: read-out: LC50 (the source's name)
[3] = system: DU-145; experiment: Cytotoxicity against human DU145 cells after 48 hrs by SRB assay; format: functional, cell-based; conditions: Homo sapiens, DU-145, 48 h; for CC50: read-out: LC50 (the source's name); procedure, shortened: as §1
[4] = system: K562; experiment: Cytotoxicity against human K562 cells after 48 hrs by SRB assay; format: functional; conditions: K562, 48 h; for CC50: read-out: LC50 (the source's name); procedure, shortened: as §1
[5] = system: PANC-1; experiment: Cytotoxicity against human PANC1 cells after 48 hrs by SRB assay; format: functional; conditions: PANC-1, 48 h; for CC50: read-out: LC50 (the source's name); procedure, shortened: as §1
[6] = Cytotoxicity against human HeLa-APL cells after 48 hrs by SRB assay; format: functional; procedure, shortened: as §1
[7] = system: HT-29; experiment: Cytotoxicity against human HT29 cells after 48 hrs by SRB assay; format: functional, cell-based; conditions: Homo sapiens, HT-29, 48 h; for CC50: read-out: LC50 (the source's name); procedure, shortened: as §1
[8] = system: HeLa; experiment: Cytotoxicity against human HeLa cells after 48 hrs by SRB assay; format: functional; conditions: for CC50: read-out: LC50 (the source's name); procedure, shortened: as §1
[9] = system: LoVo; experiment: Cytotoxicity against human doxorubicin resistant LoVo cells after 48 hrs by SRB assay; format: functional; conditions: for CC50: read-out: LC50 (the source's name); procedure, shortened: as §1
[10] = system: SK-BR-3; experiment: Cytotoxicity against human SKBR3 cells after 48 hrs by SRB assay; format: functional; conditions: SK-BR-3, 48 h; for GI50: read-out: GI50; for CC50: read-out: LC50 (the source's name); procedure, shortened: as §1
[11] = Cytotoxicity against human IGROV-ET cells after 48 hrs by SRB assay; format: functional; conditions: for CC50: read-out: LC50 (the source's name); procedure, shortened: as §1
[12] = system: SK-MEL-28; experiment: Cytotoxicity against human SK-MEL-28 cells after 48 hrs by SRB assay; format: functional, cell-based; conditions: Homo sapiens, SK-MEL-28, 48 h; for CC50: read-out: LC50 (the source's name); procedure, shortened: as §1
[13] = system: LNCaP; experiment: Cytotoxicity against human LNcaP cells after 48 hrs by SRB assay; format: functional; conditions: for CC50: read-out: LC50 (the source's name); procedure, shortened: as §1
[14] = Cytotoxicity against human IGROV cells after 48 hrs by SRB assay; format: functional; conditions: for CC50: read-out: LC50 (the source's name); procedure, shortened: as §1

C/C=C1\NC(=O)[C@H](Cc2ccccc2)NC(=O)[C@@H](C(C)C)NC(=O)[C@@H]([C@H](C)CC)NC(=O)[C@H](NC(=O)[C@H](NC(=O)[C@H](CCCN)NC(=O)[C@H]2CCCN2C(=O)[C@H](NC(=O)[C@@H](NC(=O)[C@H](Cc2ccccc2)NC(=O)[C@H](NC(=O)CCCC(C)C)C(C)C)C(C)C)C(C)C)[C@H](C)CC)[C@H](C)OC(=O)[C@H](C(C)C)NC1=O
LC50 [1]: 1330 nM | TGI [1]: 71.4 nM | GI50 ([1]; read-out: GI50): 69.4 nM | GI50 [2]: 332 nM | TGI [2]: 296 nM | CC50 [2]: 210 nM | GI50 [3]: 166 nM | GI50 ([3]; read-out: GI50): 191 nM | CC50 [3]: 321 nM | GI50 [4]: 23.2 nM | TGI [4]: 106 nM | CC50 [4]: 1150 nM | GI50 [5]: 142 nM | TGI [5]: 304 nM | CC50 [5]: 1720 nM | GI50 [6]: 145 nM | LC50 (concentration giving 50% net cell kill) [6]: 282 nM | TGI [6]: 142 nM | CC50 [7]: 68.3 nM | GI50 [8]: 128 nM | TGI [8]: 137 nM | CC50 [8]: 352 nM | GI50 [9]: 380 nM | TGI [9]: 456 nM | CC50 [9]: 252 nM | TGI [10]: 351 nM | GI50 [10]: 303 nM | CC50 [10]: 352 nM | GI50 [11]: 197 nM | GI50 ([11]; read-out: GI50): 245 nM | CC50 [11]: 518 nM | GI50 [12]: 146 nM | GI50 ([12]; read-out: GI50): 152 nM | CC50 [12]: 158 nM | GI50 [13]: 61.7 nM | TGI [13]: 132 nM | CC50 [13]: 777 nM | GI50 [14]: 103 nM | GI50 ([14]; read-out: GI50): 175 nM | CC50 [14]: 478 nM

C/C=C1\NC(=O)[C@H](Cc2ccccc2)NC(=O)[C@@H](C(C)C)NC(=O)[C@@H]([C@H](C)CC)NC(=O)[C@H](NC(=O)[C@H](NC(=O)[C@H](CCCN)NC(=O)[C@H]2CCCN2C(=O)[C@H](NC(=O)[C@@H](NC(=O)CNC(=O)[C@H](NC(=O)CCCC(C)C)C(C)C)C(C)C)C(C)C)[C@H](C)CC)[C@H](C)OC(=O)[C@H](C(C)C)NC1=O
GI50 [1]: 622 nM | GI50 ([1]; read-out: GI50): 524 nM | GI50 [2]: 597 nM | TGI [2]: 1130 nM | CC50 [2]: 828 nM | GI50 [3]: 994 nM | GI50 ([3]; read-out: GI50): 572 nM | CC50 [3]: 1360 nM | GI50 [4]: 129 nM | TGI [4]: 208 nM | CC50 [4]: 744 nM | GI50 [5]: 515 nM | TGI [5]: 1070 nM | CC50 [5]: 1990 nM | GI50 [6]: 230 nM | LC50 (concentration giving 50% net cell kill) [6]: 684 nM | TGI [6]: 421 nM | GI50 [7]: 893 nM | TGI [7]: 1850 nM | CC50 [7]: 796 nM | GI50 [8]: 250 nM | TGI [8]: 471 nM | CC50 [8]: 755 nM | GI50 [9]: 2390 nM | TGI [9]: 3040 nM | CC50 [9]: 3850 nM | TGI [10]: 819 nM | GI50 [10]: 629 nM | CC50 [10]: 512 nM | GI50 [11]: 232 nM | GI50 ([11]; read-out: GI50): 197 nM | CC50 [11]: 566 nM | GI50 [12]: 283 nM | GI50 ([12]; read-out: GI50): 205 nM | CC50 [12]: 717 nM | GI50 [13]: 233 nM | TGI [13]: 988 nM | CC50 [13]: 988 nM | GI50 [14]: 83.7 nM | GI50 ([14]; read-out: GI50): 80.7 nM | CC50 [14]: 139 nM

C/C=C1\NC(=O)[C@H](Cc2ccccc2)NC(=O)[C@@H](C(C)C)NC(=O)[C@@H]([C@H](C)CC)NC(=O)[C@H](NC(=O)[C@H](NC(=O)[C@H](CCCN)NC(=O)[C@H]2CCCN2C(=O)[C@H](NC(=O)[C@H](CCC2CCCCC2)NC(=O)[C@@H](NC(=O)[C@H](NC(=O)CCCC(C)C)C(C)C)[C@@H](C)O)C(C)C)[C@H](C)CC)[C@H](C)OC(=O)[C@H](C(C)C)NC1=O
GI50 [1]: 233 nM | LC50 [1]: 437 nM | GI50 ([1]; read-out: GI50): 186 nM | GI50 [2]: 240 nM | TGI [2]: 256 nM | CC50 [2]: 273 nM | GI50 [3]: 507 nM | GI50 ([3]; read-out: GI50): 350 nM | CC50 [3]: 709 nM | CC50 [4]: 1850 nM | GI50 [5]: 1040 nM | TGI [5]: 1380 nM | CC50 [5]: 1700 nM | GI50 [6]: 462 nM | LC50 (concentration giving 50% net cell kill) [6]: 732 nM | TGI [6]: 672 nM | GI50 [7]: 235 nM | TGI [7]: 265 nM | CC50 [7]: 0.299 µg/mL | GI50 [8]: 394 nM | TGI [8]: 628 nM | CC50 [8]: 829 nM | GI50 [9]: 114 nM | TGI [9]: 153 nM | CC50 [9]: 1000 nM | TGI [10]: 267 nM | GI50 [10]: 234 nM | CC50 [10]: 230 nM | GI50 [11]: 380 nM | GI50 ([11]; read-out: GI50): 377 nM | CC50 [11]: 455 nM | GI50 [12]: 467 nM | GI50 ([12]; read-out: GI50): 329 nM | CC50 [12]: 626 nM | GI50 [13]: 639 nM | TGI [13]: 909 nM | CC50 [13]: 1290 nM | TGI [14]: 2940 nM | GI50 ([14]; read-out: GI50): 284 nM | CC50 [14]: 3870 nM

C/C=C1\NC(=O)[C@H](Cc2ccccc2)NC(=O)[C@@H](C(C)C)NC(=O)[C@@H]([C@H](C)CC)NC(=O)[C@H](NC(=O)[C@H](NC(=O)[C@H](CCCN)NC(=O)[C@H]2CCCN2C(=O)[C@H](NC(=O)[C@@H](NC(=O)[C@@H](NC(=O)[C@H](NC(=O)CC[C@@H](C)CC)C(C)C)[C@@H](C)OC(=O)C(F)(F)F)C(C)C)C(C)C)[C@H](C)CC)[C@H](C)OC(=O)[C@H](C(C)C)NC1=O
GI50 [1]: 882 nM | LC50 [1]: 101 nM | GI50 ([1]; read-out: GI50): 7700 nM | GI50 [2]: 212 nM | TGI [2]: 257 nM | CC50 [2]: 310 nM | GI50 [3]: 752 nM | GI50 ([3]; read-out: GI50): 617 nM | CC50 [3]: 914 nM | CC50 [4]: 181 nM | GI50 [5]: 1430 nM | TGI [5]: 1660 nM | CC50 [5]: 1660 nM | GI50 [6]: 499 nM | LC50 (concentration giving 50% net cell kill) [6]: 892 nM | TGI [6]: 745 nM | GI50 [7]: 241 nM | TGI [7]: 257 nM | CC50 [7]: 271 nM | GI50 [8]: 294 nM | TGI [8]: 553 nM | CC50 [8]: 818 nM | GI50 [9]: 189 nM | TGI [9]: 222 nM | CC50 [9]: 1400 nM | TGI [10]: 218 nM | GI50 [10]: 203 nM | CC50 [10]: 141 nM | GI50 [11]: 191 nM | GI50 ([11]; read-out: GI50): 231 nM | CC50 [11]: 468 nM | GI50 [12]: 772 nM | GI50 ([12]; read-out: GI50): 716 nM | CC50 [12]: 839 nM | GI50 [13]: 610 nM | TGI [13]: 1020 nM | CC50 [13]: 1400 nM | GI50 [14]: 345 nM | GI50 ([14]; read-out: GI50): 287 nM | CC50 [14]: 508 nM
